According to ChEMBL document CHEMBL4689842, “EUbOPEN Chemogenomics Library wave 1” (2021):

System: Fibroblast
Assay: Multiplex assay against human fibroblast
Type: toxicity, cell-based
How it was run: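 Values for tubulin, mitochondrial-mass and membrane-permeability phenotypes are per cents of cells with healthy nuclei. These cells were identified by CellPathfinder machine-learning gating of live cells that had been stained at seeding with Hoechst33342, BioTracker Green Microtubule Cytoskeleton Dye, MitoTracker Red and Annexin V Alexa Fluor 680 and imaged on a CQ1 microscope at 37°C and 5% CO2 after compound addition. The gating first set Hoechst high-intensity objects apart from normal cells, then split normal cells into healthy, pyknosed or fragmented nuclei, and pyknosed cells into mitotic or apoptotic.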

[1] = 12 h, 1 µM, compound concentration 1 uM, replicate 1
[2] = 12 h, 1 µM, compound concentration 1 uM, replicate 2
[3] = 12 h, 10 µM, compound concentration 10 uM, replicate 1
[4] = 12 h, 10 µM, compound concentration 10 uM, replicate 2
[5] = 24 h, 1 µM, compound concentration 1 uM, replicate 1
[6] = 24 h, 1 µM, compound concentration 1 uM, replicate 2
[7] = 24 h, 10 µM, compound concentration 10 uM, replicate 1
[8] = 24 h, 10 µM, compound concentration 10 uM, replicate 2
[9] = 48 h, 1 µM, compound concentration 1 uM, replicate 1
[10] = 48 h, 1 µM, compound concentration 1 uM, replicate 2
[11] = 48 h, 10 µM, compound concentration 10 uM, replicate 1
[12] = 48 h, 10 µM, compound concentration 10 uM, replicate 2

Structure (SMILES): COc1ncc(-c2ccc3nccc(-c4ccnnc4)c3c2)cc1NS(=O)(=O)c1ccc(F)cc1F [OMIPALISIB]
- Population Apoptotic (%) [1]: 57%
- Population Fragmented Nuclei (%) [1]: 21%
- Population Healthy Nuclei (%) [1]: 49%
- Population Hoechst High Intensity Objects (%) [1]: 12%
- Population Membrane Permeable-Phenotype (%) [1]: 28%
- Population Mitochondria Different-Phenotype (%) [1]: 2%
- Population Mitotic Cells (%) [1]: 42%
- Population Normal (%) [1]: 87%
- Population Pyknosed Nuclei (%) [1]: 29%
- Population Tubulin-Different-Phenotype (%) [1]: 51%
- Total Cell Count [1]: 81
- Population Apoptotic (%) [2]: 50%
- Population Fragmented Nuclei (%) [2]: 46%
- Population Healthy Nuclei (%) [2]: 42%
- Population Hoechst High Intensity Objects (%) [2]: 7%
- Population Membrane Permeable-Phenotype (%) [2]: 16%
- Population Mitochondria Different-Phenotype (%) [2]: 16%
- Population Mitotic Cells (%) [2]: 50%
- Population Normal (%) [2]: 92%
- Population Pyknosed Nuclei (%) [2]: 11%
- Population Tubulin-Different-Phenotype (%) [2]: 23%
- Total Cell Count [2]: 51
- Population Apoptotic (%) [3]: 78%
- Population Fragmented Nuclei (%) [3]: 20%
- Population Healthy Nuclei (%) [3]: 38%
- Population Hoechst High Intensity Objects (%) [3]: 18%
- Population Membrane Permeable-Phenotype (%) [3]: 30%
- Population Mitochondria Different-Phenotype (%) [3]: 6%
- Population Mitotic Cells (%) [3]: 21%
- Population Normal (%) [3]: 81%
- Population Pyknosed Nuclei (%) [3]: 41%
- Population Tubulin-Different-Phenotype (%) [3]: 73%
- Total Cell Count [3]: 96
- Population Apoptotic (%) [4]: 65%
- Population Fragmented Nuclei (%) [4]: 33%
- Population Healthy Nuclei (%) [4]: 27%
- Population Hoechst High Intensity Objects (%) [4]: 7%
- Population Membrane Permeable-Phenotype (%) [4]: 11%
- Population Mitochondria Different-Phenotype (%) [4]: 16%
- Population Mitotic Cells (%) [4]: 34%
- Population Normal (%) [4]: 92%
- Population Pyknosed Nuclei (%) [4]: 39%
- Population Tubulin-Different-Phenotype (%) [4]: 22%
- Total Cell Count [4]: 77
- Population Apoptotic (%) [5]: 58%
- Population Fragmented Nuclei (%) [5]: 30%
- Population Healthy Nuclei (%) [5]: 53%
- Population Hoechst High Intensity Objects (%) [5]: 10%
- Population Membrane Permeable-Phenotype (%) [5]: 32%
- Population Mitochondria Different-Phenotype (%) [5]: 2%
- Population Mitotic Cells (%) [5]: 41%
- Population Normal (%) [5]: 89%
- Population Tubulin-Different-Phenotype (%) [5]: 42%
- Total Cell Count [5]: 84
- Population Apoptotic (%) [6]: 33%
- Population Fragmented Nuclei (%) [6]: 43%
- Population Healthy Nuclei (%) [6]: 40%
- Population Hoechst High Intensity Objects (%) [6]: 11%
- Population Membrane Permeable-Phenotype (%) [6]: 24%
- Population Mitochondria Different-Phenotype (%) [6]: 17%
- Population Mitotic Cells (%) [6]: 66%
- Population Normal (%) [6]: 88%
- Population Pyknosed Nuclei (%) [6]: 16%
- Population Tubulin-Different-Phenotype (%) [6]: 37%
- Total Cell Count [6]: 50
- Population Apoptotic (%) [7]: 66%
- Population Fragmented Nuclei (%) [7]: 25%
- Population Healthy Nuclei (%) [7]: 49%
- Population Hoechst High Intensity Objects (%) [7]: 20%
- Population Membrane Permeable-Phenotype (%) [7]: 31%
- Population Mitochondria Different-Phenotype (%) [7]: 11%
- Population Mitotic Cells (%) [7]: 33%
- Population Normal (%) [7]: 79%
- Population Pyknosed Nuclei (%) [7]: 25%
- Population Tubulin-Different-Phenotype (%) [7]: 80%
- Total Cell Count [7]: 89
- Population Apoptotic (%) [8]: 80%
- Population Fragmented Nuclei (%) [8]: 27%
- Population Healthy Nuclei (%) [8]: 22%
- Population Hoechst High Intensity Objects (%) [8]: 11%
- Population Membrane Permeable-Phenotype (%) [8]: 35%
- Population Mitochondria Different-Phenotype (%) [8]: 28%
- Population Mitotic Cells (%) [8]: 20%
- Population Normal (%) [8]: 88%
- Population Pyknosed Nuclei (%) [8]: 49%
- Population Tubulin-Different-Phenotype (%) [8]: 42%
- Total Cell Count [8]: 81
- Population Apoptotic (%) [9]: 42%
- Population Fragmented Nuclei (%) [9]: 40%
- Population Healthy Nuclei (%) [9]: 48%
- Population Hoechst High Intensity Objects (%) [9]: 16%
- Population Membrane Permeable-Phenotype (%) [9]: 21%
- Population Mitochondria Different-Phenotype (%) [9]: 12%
- Population Mitotic Cells (%) [9]: 57%
- Population Normal (%) [9]: 83%
- Population Pyknosed Nuclei (%) [9]: 10%
- Population Tubulin-Different-Phenotype (%) [9]: 37%
- Total Cell Count [9]: 79
- Population Apoptotic (%) [10]: 0%
- Population Fragmented Nuclei (%) [10]: 47%
- Population Healthy Nuclei (%) [10]: 52%
- Population Hoechst High Intensity Objects (%) [10]: 13%
- Population Membrane Permeable-Phenotype (%) [10]: 35%
- Population Mitochondria Different-Phenotype (%) [10]: 3%
- Population Mitotic Cells (%) [10]: 0%
- Population Normal (%) [10]: 86%
- Population Pyknosed Nuclei (%) [10]: 0%
- Population Tubulin-Different-Phenotype (%) [10]: 53%
- Total Cell Count [10]: 61
- Population Apoptotic (%) [11]: 63%
- Population Fragmented Nuclei (%) [11]: 34%
- Population Healthy Nuclei (%) [11]: 50%
- Population Hoechst High Intensity Objects (%) [11]: 17%
- Population Membrane Permeable-Phenotype (%) [11]: 31%
- Population Mitochondria Different-Phenotype (%) [11]: 14%
- Population Mitotic Cells (%) [11]: 36%
- Population Normal (%) [11]: 82%
- Population Pyknosed Nuclei (%) [11]: 15%
- Population Tubulin-Different-Phenotype (%) [11]: 82%
- Total Cell Count [11]: 85
- Population Apoptotic (%) [12]: 0%
- Population Fragmented Nuclei (%) [12]: 33%
- Population Healthy Nuclei (%) [12]: 65%
- Population Hoechst High Intensity Objects (%) [12]: 12%
- Population Membrane Permeable-Phenotype (%) [12]: 20%
- Population Mitochondria Different-Phenotype (%) [12]: 8%
- Population Mitotic Cells (%) [12]: 100%
- Population Normal (%) [12]: 87%
- Population Pyknosed Nuclei (%) [12]: 1%
- Population Tubulin-Different-Phenotype (%) [12]: 93%
- Total Cell Count [12]: 86
